Measurements as given in ChEMBL document CHEMBL1146591, “New polyhydroxy sterols: proteasome inhibitors from a marine sponge Acanthodendrilla sp” (J Nat Prod, 2003).
Values after ≈ are worked out from the molar mass of the structure shown. Active and inactive are the calls of the source. No cut-off for these calls is given here.

How the values were obtained:
HeLa = assay: Cytotoxicity against human HeLa cells after 3 days by MTT assay; type: functional, cell-based; conditions: 72 h
In short: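 HeLa cells grown in DMEM with 10% fetal calf serum, penicillin and streptomycin, 37 °C, 5% CO2. Seeded at 3 × 10^3 cells/well, precultured 1 day, then given compounds at various concentrations for 3 days at 37 °C. MTT (0.2 mg/mL in medium) added for 4 h, then DMSO, and OD read at 570 nm.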

Rattus norvegicus = species on record: Rattus norvegicus; assay: Inhibition of chymotrypsin like activity of partially purified rat liver proteasome at 100 ug/mL; type: subcellular
In short: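 Enzyme: proteasome-enriched pellet from rat liver (300 000g, 2 h). Preincubated with test material 10 min at 30 °C in 50 mM Tris-HCl pH 7.8, 1 mM DTT, 5 mM EDTA, 0.02% SDS. Then 0.05 mM Suc-LLVY-MCA added for 1 h at 30 °C. Stopped with 10% SDS and AMC fluorescence read (ex 380/em 460 nm).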

[1] = Inhibition of chymotrypsin like activity of partially purified rat liver proteasome; type: subcellular
In short: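 Enzyme: proteasome-enriched pellet from rat liver homogenate (300 000g, 2 h). Preincubated with inhibitor 10 min at 30 °C in 50 mM Tris-HCl pH 7.8, 1 mM DTT, 5 mM EDTA, 0.02% SDS. Then 0.05 mM Suc-LLVY-MCA added, 1 h at 30 °C, stopped with 10% SDS, AMC fluorescence read (ex 380/em 460 nm). IC50 from duplicate measurements.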

Activity (Rattus norvegicus)	IC50 [1]	Structure (SMILES)	IC50 (HeLa)
inactive	–	C/C=C(\C[C@@H](O)[C@@H](C)[C@H]1CC[C@H]2C3=C[C@H](OC(C)=O)[C@H]4[C@@H](OC(C)=O)[C@@H](OC(C)=O)CC[C@]4(C)[C@@]3(O)CC[C@]12C)C(C)C [AGOSTEROL E3]	14 µg/mL (≈ 23.2 µM)
–	10 µg/mL (≈ 19.3 µM)	CC(=O)O[C@@H]1[C@@H]2[C@@H](OC(C)=O)C=C3[C@H](CC[C@]4(C)[C@@H]([C@H](C)[C@H](O)CCC(C)C)CC[C@@H]34)[C@@]2(C)CC[C@@H]1O [AGOSTEROL C]	22 µg/mL (≈ 42.4 µM)
inactive	–	C/C=C(\C[C@@H](O)[C@@H](C)[C@H]1CC[C@H]2C3=C[C@H](OC(C)=O)[C@H]4[C@@H](OC(C)=O)[C@@H](OC(C)=O)CC[C@]4(C)[C@H]3[C@H](O)C[C@]12C)C(C)C [AGOSTEROL A3]	10 µg/mL (≈ 16.6 µM)
–	23 µg/mL (≈ 43 µM)	CC(=O)O[C@@H]1[C@@H]2[C@@H](OC(C)=O)C=C3[C@H](CC[C@]4(C)[C@@H]([C@@](C)(O)[C@H](O)CCC(C)C)CC[C@@H]34)[C@@]2(C)CC[C@@H]1O [AGOSTEROL C2]	> 25 µg/mL
–	100 µg/mL (≈ 173 µM)	CC(=O)O[C@@H]1[C@@H]2[C@@H](OC(C)=O)C=C3[C@H]([C@H](OC(C)=O)C[C@]4(C)[C@@H]([C@H](C)[C@H](O)CCC(C)C)CC[C@@H]34)[C@@]2(C)CC[C@@H]1O [AGOSTEROL G]	8.8 µg/mL (≈ 15.3 µM)
–	35 µg/mL (≈ 65.5 µM)	CC(=O)O[C@@H]1[C@@H]2[C@@H](OC(C)=O)C=C3[C@H]([C@H](O)C[C@]4(C)[C@@H]([C@H](C)[C@H](O)CCC(C)C)CC[C@@H]34)[C@@]2(C)CC[C@@H]1O [AGOSTEROL F]	16 µg/mL (≈ 29.9 µM)
–	90 µg/mL (≈ 156 µM)	CC(=O)O[C@@H]1[C@@H]2[C@@H](OC(C)=O)C=C3[C@H](CC[C@]4(C)[C@@H]([C@@](C)(O)[C@H](O)CCC(C)C)CC[C@@H]34)[C@@]2(C)CC[C@@H]1OC(C)=O [AGOSTEROL D2]	23 µg/mL (≈ 39.9 µM)
inactive	–	CC(=O)O[C@@H]1[C@@H]2[C@@H](OC(C)=O)C=C3[C@@H]4CC[C@H]([C@H](C)[C@H](O)CCC(C)C)[C@@]4(C)CC[C@]3(O)[C@@]2(C)CC[C@@H]1OC(C)=O [AGOSTEROL E]	25 µg/mL (≈ 43.3 µM)
–	20 µg/mL (≈ 36.6 µM)	C=C(CC(O)C(C)(O)[C@H]1CC[C@H]2C3=C[C@H](OC(C)=O)[C@H]4[C@@H](OC(C)=O)[C@@H](O)CC[C@]4(C)[C@H]3CC[C@]12C)C(C)C (stereo not given in full) [AGOSTEROL C7]	> 25 µg/mL

Structure (SMILES)	Activity (Rattus norvegicus)	IC50 [1]	IC50 (HeLa)
CC(=O)O[C@@H]1[C@@H]2[C@@H](OC(C)=O)C=C3[C@H]([C@H](O)C[C@]4(C)[C@@H]([C@H](C)[C@H](O)CCC(C)C)CC[C@@H]34)[C@@]2(C)CC[C@@H]1OC(C)=O [AGOSTEROL A]	–	50 µg/mL (≈ 86.7 µM)	25 µg/mL (≈ 43.3 µM)
